One molecule from ChEMBL document CHEMBL4261634, “Design and optimization of 2,3-dihydrobenzo[b][1,4]dioxine propanoic acids as novel GPR40 agonists with improved pharmacokinetic and safety profiles” (Bioorg Med Chem, 2018) can be followed below.

The target of one series is Cytochrome P450 2C19 (Homo sapiens, UniProt P33261). Nature of the series: Inhibition of CYP2C19 (unknown origin). In kind it is ADME.
The subject of a further series is Rattus norvegicus. Briefly: Subacute toxicity in Sprague-Dawley rat assessed as effect on food intake at 50 to 100 mg/kg, po administered once daily for 2 weeks. In kind it is organism-based. The conditions noted are these: in vivo, 336 h. In outline:
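SD rats dosed orally once daily for two weeks at 50 mg/kg and 100 mg/kg. Subacute toxicity was assessed over the dosing period from survival rate, behaviour, food intake and organ coefficients.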

Series [1] has as its target T1, Free fatty acid receptor 1 (Homo sapiens, UniProt O14842). Briefly: Agonist activity at GPR40 (unknown origin). In kind it is functional. In outline:
(§1)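 Human GPR40 activity read by calcium mobilization to give EC50. Emax expressed relative to linoleic acid as 100%. Mean ± SD, n = 3.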

Series [2] has as its target T1, Free fatty acid receptor 1. Briefly: Agonist activity at human GPR40 expressed in human HEK293 cells assessed as increase in intracellular calcium flux after 10 mins by fluorescence assay. In kind it is functional, cell-based. In outline:
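Human GPR40 activity read by calcium mobilization to give EC50. Mean ± SD, n = 3.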

The target of series [3] is T1, Free fatty acid receptor 1. Briefly: Agonist activity at human GPR40 expressed in human HEK293 cells assessed as increase in intracellular calcium flux after 10 mins by fluorescence assay relative to linoleic acid. In kind it is functional, cell-based. In outline:
as §1
For orientation: A change in cytosolic calcium serves as a functional read-out for many receptors and channels.

T1 sequence (O14842 whole entry): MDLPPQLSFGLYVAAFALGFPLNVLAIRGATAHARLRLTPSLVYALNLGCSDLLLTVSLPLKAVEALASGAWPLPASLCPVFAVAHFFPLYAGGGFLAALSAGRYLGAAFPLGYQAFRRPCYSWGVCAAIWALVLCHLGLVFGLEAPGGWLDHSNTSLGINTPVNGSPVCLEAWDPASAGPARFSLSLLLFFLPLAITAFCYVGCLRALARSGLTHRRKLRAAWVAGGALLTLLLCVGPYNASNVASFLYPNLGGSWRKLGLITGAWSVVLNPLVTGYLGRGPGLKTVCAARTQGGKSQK
Chain of Cytochrome P450 2C19 (P33261 whole entry): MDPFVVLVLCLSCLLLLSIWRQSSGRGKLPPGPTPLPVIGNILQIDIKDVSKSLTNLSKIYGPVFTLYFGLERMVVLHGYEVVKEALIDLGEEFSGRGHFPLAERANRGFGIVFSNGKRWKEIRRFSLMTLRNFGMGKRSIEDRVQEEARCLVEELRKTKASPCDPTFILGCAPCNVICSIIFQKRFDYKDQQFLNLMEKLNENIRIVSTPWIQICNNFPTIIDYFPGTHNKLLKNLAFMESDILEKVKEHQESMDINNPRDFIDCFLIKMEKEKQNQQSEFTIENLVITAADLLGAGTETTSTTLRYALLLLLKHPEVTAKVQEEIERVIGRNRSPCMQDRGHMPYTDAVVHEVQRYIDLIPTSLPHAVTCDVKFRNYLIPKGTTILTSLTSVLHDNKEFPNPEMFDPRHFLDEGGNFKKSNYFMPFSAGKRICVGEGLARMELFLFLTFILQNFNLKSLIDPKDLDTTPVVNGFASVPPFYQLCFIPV

`CC#C[C@@H](CC(=O)O)c1ccc(OC[C@H]2COc3ccc(Cl)cc3O2)cc1`: the half-inhibitory concentration (IC50) (as a rule, the concentration that inhibits the measured activity by half) on Cytochrome P450 2C19 was over 100 µM. In addition, the Activity entry with Rattus norvegicus is “Non-Toxic”. For the same molecule, the values for the concentration for a half-maximal effect (EC50) in series [1] and in series [2] were 46 nM and 50 nM, respectively. The maximum response (Emax) – broadly, the size of the effect at its maximum, as opposed to the concentration needed – in series [3] came to 86%.
